# According to ChEMBL document CHEMBL5678798 (Clin Cancer Res, 2009):
# Active and inactive are the calls of the source. The rule behind the calls is not given here.
# Legend:
# [1] = Inhibition of mouse YAK3
# [2] = Inhibition of N-terminal His6-tagged recombinant full-length human CDK5/N-terminal GST-tagged recombinant full-length human p35 expressed in baculovirus infected Sf21 cells at 3 uM by filter binding assay relative to control; conditions: condition cancer
# Procedure, shortened: (§1)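 Outsourced single-concentration screen in a commercial panel of 233 protein kinases, run as radiometric filter-binding activity assays. Test agent was tested at 0.3 or 3 µmol/L, as given in each line, from a 10 mmol/L DMSO stock. Activity is expressed as percent inhibition relative to control.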
# [3] = system: COLO 205; assay: Induction of cell cycle arrest in human COLO 205 cells assessed as increase in cells accumulation at G1 phase at 0.03 to 10 uM incubated for 24 to 48 hrs by propidium iodide staining based flow cytometric analysis; type: functional; conditions: dose 0.03-10 µM, time lower 24.0 hrs, time upper […]
# Procedure, shortened: (§2)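 COLO 205, MCF-7 or NCI-H929 cells seeded in 96-well plates overnight at 37°C, then exposed to DMSO or increasing compound concentrations for 24 or 48 h. Fixed and stained with propidium iodide (Vindelov method), then analysed by flow cytometry for sub-G1, G1, S and G2-M fractions. Experiment repeated twice.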
# [4] = target: Activin receptor type-1B (Homo sapiens) (UniProt P36896); assay: Inhibition of N-terminal GST-tagged recombinant human ALK4 (150 to end residues) expressed in baculovirus infected Sf21 cells at 3 uM by filter binding assay relative to control; procedure, shortened: as §1
# [5] = target: Epidermal growth factor receptor (Homo sapiens, UniProt P00533); assay: Inhibition of EGFR (unknown origin)
# [6] = Toxicity in nu/nu CD-1 mouse xenografted with human COLO 205 cells assessed as reduction in body weight at 30 mg/kg, po for 21 days relative to control; design: scale not given: the % may be the effect or the level left; conditions: in vivo, 504 h
# [7] = system: A549; assay: Antiproliferative activity against human A549 cells assessed as reduction in cell viability after 72 hrs by CellTiter-Glo assay; type: functional, cell-based; conditions: A549, 72 h
# Procedure, shortened: (§3)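 Cells seeded in 96-well plates, left overnight at 37°C, then exposed to a range of test concentrations for 72 h. Viability read by CellTiter-Glo luminescence; IC50 from four-parameter curve fit. Lines kept at 37°C, 5% CO2, in recommended growth medium.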
# [8] = target: Mitogen-activated protein kinase 10 (Homo sapiens, UniProt P53779); assay: Inhibition of JNK3 (unknown origin)
# Mitogen-activated protein kinase 10, sequence (P53779 whole entry): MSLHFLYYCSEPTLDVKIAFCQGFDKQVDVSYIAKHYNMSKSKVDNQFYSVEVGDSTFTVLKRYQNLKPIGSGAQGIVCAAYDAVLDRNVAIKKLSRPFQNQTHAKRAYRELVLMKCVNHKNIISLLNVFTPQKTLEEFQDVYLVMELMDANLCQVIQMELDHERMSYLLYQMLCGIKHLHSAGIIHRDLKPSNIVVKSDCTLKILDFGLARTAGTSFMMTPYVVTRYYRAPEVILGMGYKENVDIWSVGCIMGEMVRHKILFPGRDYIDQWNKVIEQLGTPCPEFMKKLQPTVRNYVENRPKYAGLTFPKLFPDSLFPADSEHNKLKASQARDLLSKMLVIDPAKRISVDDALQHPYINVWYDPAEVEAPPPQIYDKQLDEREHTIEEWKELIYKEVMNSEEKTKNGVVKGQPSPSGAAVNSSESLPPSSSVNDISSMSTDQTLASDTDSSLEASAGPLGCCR
# [9] = target: Serine/threonine-protein kinase Sgk2 (Homo sapiens) (UniProt Q9HBY8); assay: Inhibition of human SGK2 at 3 uM by filter binding assay relative to control
# [10] = target: Glycogen synthase kinase-3 alpha (Homo sapiens) (UniProt P49840); assay: Inhibition of N-terminal His6-tagged recombinant human GSK3alpha (2 to end residues) expressed in Sf21 cells at 0.3 uM by filter binding assay relative to control
# [11] = target: Fibroblast growth factor receptor 1 (Homo sapiens, UniProt P11362); assay: Inhibition of N-terminal GST-tagged recombinant human FGFR1 (456 to 765 residues) expressed in baculovirus infected Sf21 cells by filter binding assay
# [12] = system: MCF7; assay: Induction of cell cycle arrest in human MCF7 cells assessed as cells accumulation at G1 phase at 1 umol/L incubated for 48 hrs by propidium iodide staining based flow cytometric analysis (reference value: 67%); type: functional; conditions: dose 1 µmol/L, at 1 µM; procedure, shortened: as §2
# [13] = target: Ribosomal protein S6 kinase alpha-1 (Homo sapiens, UniProt Q15418); assay: Inhibition of RSK1 (unknown origin)
# Ribosomal protein S6 kinase alpha-1, sequence (Q15418 whole entry, the tested form may be a part): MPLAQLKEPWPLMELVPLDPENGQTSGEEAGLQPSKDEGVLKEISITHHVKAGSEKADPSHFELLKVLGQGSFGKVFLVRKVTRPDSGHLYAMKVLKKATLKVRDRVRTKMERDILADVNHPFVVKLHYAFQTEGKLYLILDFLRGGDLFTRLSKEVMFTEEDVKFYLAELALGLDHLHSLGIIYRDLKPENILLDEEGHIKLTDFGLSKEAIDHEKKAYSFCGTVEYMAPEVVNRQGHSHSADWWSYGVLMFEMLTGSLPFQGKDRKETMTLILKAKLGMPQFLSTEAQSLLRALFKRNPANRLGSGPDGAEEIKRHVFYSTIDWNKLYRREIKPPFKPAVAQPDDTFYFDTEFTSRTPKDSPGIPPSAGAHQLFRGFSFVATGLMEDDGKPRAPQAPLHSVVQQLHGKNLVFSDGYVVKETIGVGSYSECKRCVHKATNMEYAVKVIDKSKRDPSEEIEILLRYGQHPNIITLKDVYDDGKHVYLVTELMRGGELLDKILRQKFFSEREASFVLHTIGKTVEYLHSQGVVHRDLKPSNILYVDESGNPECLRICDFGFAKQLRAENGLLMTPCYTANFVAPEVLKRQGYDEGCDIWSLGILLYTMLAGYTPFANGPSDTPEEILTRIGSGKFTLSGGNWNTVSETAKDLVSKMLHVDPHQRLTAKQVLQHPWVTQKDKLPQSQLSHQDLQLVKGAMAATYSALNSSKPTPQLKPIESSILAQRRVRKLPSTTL
# [14] = target: Fibroblast growth factor receptor 3 (Homo sapiens) (UniProt P22607); assay: Inhibition of N-terminal His6-tagged recombinant human FGFR3 (447 to 761 residues) expressed in Sf21 cells at 3 uM by filter binding assay relative to control
# [15] = target: Serine/threonine-protein kinase pim-3 (Homo sapiens) (UniProt Q86V86); assay: Inhibition of N-terminal 6His-tagged recombinant human Pim-3 expressed in baculovirus infected Sf21 cells at 0.3 uM by filter binding assay relative to control; procedure, shortened: as §1
# [16] = target: Serine/threonine-protein kinase D2 (PRKD2) (Homo sapiens) (UniProt Q9BZL6); assay: Inhibition of N-terminal His6 tagged, recombinant full-length human PKD2 expressed in Sf21 cells at 0.3 uM by filter binding assay relative to control
# [17] = system: MCF7; assay: Induction of cell cycle arrest in human MCF7 cells assessed as cells accumulation at S phase at 1 umol/L incubated for 48 hrs by propidium iodide staining based flow cytometric analysis (reference value: 10%); type: functional; conditions: dose 1 µmol/L, at 1 µM; procedure, shortened: as §2
# [18] = Antiproliferative activity against human SUPM2 cells assessed as reduction in cell viability after 72 hrs by CellTiter-Glo assay; type: functional, cell-based; conditions: SUP-M2, 72 h; procedure, shortened: as §3
# [19] = target: Aurora kinase B (Homo sapiens, UniProt Q96GD4); assay: Inhibition of Aurora B (unknown origin)
# Aurora kinase B, sequence (Q96GD4 whole entry): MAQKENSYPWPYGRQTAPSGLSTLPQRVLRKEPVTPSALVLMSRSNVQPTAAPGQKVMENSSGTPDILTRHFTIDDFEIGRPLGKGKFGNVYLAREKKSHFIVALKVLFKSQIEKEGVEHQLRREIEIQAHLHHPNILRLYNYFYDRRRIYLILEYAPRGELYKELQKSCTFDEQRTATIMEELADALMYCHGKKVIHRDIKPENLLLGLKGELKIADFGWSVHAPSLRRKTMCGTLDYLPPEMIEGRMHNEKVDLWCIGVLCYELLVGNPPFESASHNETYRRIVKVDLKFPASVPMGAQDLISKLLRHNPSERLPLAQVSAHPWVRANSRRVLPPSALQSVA
# [20] = Toxicity in nu/nu CD-1 mouse xenografted with human BXPC-3 cells assessed as reduction in body weight at 30 mg/kg, po for 21 days relative to control; type: organism-based; conditions: in vivo, 504 h, time 21 day
# [21] = target: Tyrosine-protein kinase Fyn (Homo sapiens, UniProt P06241); assay: Inhibition of FYN (unknown origin)
# [22] = target: Aurora kinase A (Homo sapiens, UniProt O14965); assay: Inhibition of N-terminal 6His-tagged recombinant full-length human Aurora-A expressed in Sf21 cells by filter binding assay
# Aurora kinase A, sequence (O14965 whole entry): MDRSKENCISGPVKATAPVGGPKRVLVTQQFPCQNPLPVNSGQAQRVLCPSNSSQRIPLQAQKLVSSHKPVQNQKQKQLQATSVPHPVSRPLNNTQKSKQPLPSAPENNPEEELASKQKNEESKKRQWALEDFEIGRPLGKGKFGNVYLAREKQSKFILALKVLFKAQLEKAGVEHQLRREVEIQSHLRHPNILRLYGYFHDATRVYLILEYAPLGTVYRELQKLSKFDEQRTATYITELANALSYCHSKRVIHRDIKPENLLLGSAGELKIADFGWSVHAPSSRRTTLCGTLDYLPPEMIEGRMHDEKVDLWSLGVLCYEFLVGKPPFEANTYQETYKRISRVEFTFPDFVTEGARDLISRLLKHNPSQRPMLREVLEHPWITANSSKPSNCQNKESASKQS
# [23] = target: Serine/threonine-protein kinase BRSK1 (Homo sapiens) (UniProt Q8TDC3); assay: Inhibition of N-terminal 6His-tagged recombinant human BrSK1 (2 to end residues) expressed in baculovirus infected Sf21 cells at 3 uM by filter binding assay relative to control; procedure, shortened: as §1
# Serine/threonine-protein kinase BRSK1 (Homo sapiens), sequence (Q8TDC3 whole entry): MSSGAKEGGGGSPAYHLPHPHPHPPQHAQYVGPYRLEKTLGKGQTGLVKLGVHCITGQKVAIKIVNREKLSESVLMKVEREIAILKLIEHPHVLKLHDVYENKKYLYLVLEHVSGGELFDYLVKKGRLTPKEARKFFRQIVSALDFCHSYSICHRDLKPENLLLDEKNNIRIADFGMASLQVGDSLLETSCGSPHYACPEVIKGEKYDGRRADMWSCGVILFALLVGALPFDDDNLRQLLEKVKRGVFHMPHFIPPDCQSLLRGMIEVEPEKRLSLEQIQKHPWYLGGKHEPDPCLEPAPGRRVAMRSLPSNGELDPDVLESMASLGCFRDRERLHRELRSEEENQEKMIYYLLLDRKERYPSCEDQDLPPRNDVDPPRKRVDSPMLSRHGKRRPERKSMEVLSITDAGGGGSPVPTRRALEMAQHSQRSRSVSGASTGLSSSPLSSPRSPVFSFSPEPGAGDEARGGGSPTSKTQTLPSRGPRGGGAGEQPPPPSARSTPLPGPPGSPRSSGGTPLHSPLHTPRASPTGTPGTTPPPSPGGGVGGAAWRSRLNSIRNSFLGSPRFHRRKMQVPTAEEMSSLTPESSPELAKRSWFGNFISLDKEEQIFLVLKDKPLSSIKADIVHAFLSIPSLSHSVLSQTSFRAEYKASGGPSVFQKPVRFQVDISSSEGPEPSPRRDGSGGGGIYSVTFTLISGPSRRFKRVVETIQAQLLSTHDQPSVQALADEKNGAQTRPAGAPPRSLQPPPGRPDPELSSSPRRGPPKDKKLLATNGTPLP
# [24] = target: Calcium/calmodulin-dependent protein kinase type IV (Homo sapiens) (UniProt Q16566); assay: Inhibition of C-terminal His6-tagged recombinant full length human CaMKIV expressed in baculovirus infected Sf21 cells at 0.3 uM by filter binding assay relative to control
# Calcium/calmodulin-dependent protein kinase type IV (Homo sapiens), sequence (Q16566 whole entry): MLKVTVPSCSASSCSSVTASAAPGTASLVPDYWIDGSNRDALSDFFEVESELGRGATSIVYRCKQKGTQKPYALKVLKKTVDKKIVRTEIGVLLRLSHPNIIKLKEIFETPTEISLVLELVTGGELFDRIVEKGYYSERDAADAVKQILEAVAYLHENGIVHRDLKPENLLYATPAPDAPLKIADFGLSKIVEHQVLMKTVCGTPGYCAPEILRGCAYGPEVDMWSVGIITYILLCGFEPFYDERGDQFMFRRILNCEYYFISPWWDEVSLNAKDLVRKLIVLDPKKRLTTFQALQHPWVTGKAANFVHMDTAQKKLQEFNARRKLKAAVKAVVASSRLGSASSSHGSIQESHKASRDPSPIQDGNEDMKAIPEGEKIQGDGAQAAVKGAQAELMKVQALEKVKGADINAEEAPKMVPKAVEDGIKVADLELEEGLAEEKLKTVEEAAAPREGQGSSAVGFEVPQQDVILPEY
# Procedure, shortened: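 KinaseProfiler panel of 233 kinases: radiometric filter-binding activity assays with compound at 0.3 or 3 µmol/L. Read-out is percent inhibition.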
# [25] = target: Insulin receptor (Mus musculus) (UniProt P15208); conditions: CD-1, dose 30.0 mg/kg, route po, time 21.0 day
# Insulin receptor (Mus musculus), sequence (P15208 28-748 limits assumed): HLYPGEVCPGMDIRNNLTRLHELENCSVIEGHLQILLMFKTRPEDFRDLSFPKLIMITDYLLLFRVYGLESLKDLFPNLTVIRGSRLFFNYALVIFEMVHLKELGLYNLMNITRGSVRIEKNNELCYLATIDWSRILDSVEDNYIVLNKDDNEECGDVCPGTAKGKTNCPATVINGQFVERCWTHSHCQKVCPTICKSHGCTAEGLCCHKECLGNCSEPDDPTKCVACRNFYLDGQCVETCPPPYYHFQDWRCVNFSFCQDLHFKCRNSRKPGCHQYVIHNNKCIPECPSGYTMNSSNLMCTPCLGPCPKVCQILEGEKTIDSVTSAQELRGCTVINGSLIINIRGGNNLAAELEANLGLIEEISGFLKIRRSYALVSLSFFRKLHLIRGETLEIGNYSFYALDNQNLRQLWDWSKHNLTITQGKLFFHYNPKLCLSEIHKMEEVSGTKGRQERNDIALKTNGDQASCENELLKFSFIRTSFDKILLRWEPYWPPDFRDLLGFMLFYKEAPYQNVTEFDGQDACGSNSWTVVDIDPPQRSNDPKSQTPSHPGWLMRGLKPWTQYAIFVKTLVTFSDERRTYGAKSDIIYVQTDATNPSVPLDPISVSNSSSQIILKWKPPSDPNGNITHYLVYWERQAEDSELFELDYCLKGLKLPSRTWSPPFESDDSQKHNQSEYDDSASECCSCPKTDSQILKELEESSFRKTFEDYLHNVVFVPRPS
# Insulin receptor (Mus musculus), sequence (P15208 753-1372 limits assumed): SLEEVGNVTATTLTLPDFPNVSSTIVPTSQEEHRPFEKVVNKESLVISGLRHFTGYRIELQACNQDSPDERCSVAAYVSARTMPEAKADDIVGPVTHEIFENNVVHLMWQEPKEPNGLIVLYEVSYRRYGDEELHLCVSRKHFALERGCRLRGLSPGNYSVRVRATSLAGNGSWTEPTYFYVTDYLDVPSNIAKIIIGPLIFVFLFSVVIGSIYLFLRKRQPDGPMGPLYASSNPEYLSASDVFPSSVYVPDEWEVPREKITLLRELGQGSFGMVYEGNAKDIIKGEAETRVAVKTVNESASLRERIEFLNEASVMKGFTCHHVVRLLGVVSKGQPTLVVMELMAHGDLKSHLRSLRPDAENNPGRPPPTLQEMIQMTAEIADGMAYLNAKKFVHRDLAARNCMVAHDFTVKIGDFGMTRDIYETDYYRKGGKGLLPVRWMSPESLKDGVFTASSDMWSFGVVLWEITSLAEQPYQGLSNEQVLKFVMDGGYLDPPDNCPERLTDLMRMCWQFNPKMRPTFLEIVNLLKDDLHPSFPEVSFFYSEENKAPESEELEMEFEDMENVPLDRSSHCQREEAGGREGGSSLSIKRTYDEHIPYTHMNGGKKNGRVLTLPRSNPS
# [26] = target: Tyrosine-protein kinase Yes (Homo sapiens) (UniProt P07947); assay: Inhibition of N-terminal His6 tagged recombinant full-length human Yes expressed in baculovirus infected Sf21 cells at 3 uM by filter binding assay relative to control; procedure, shortened: as §1
# [27] = target: Serine/threonine-protein kinase PLK2 (Homo sapiens) (UniProt Q9NYY3); assay: Inhibition of human Snk at 3 uM by filter binding assay relative to control
# [28] = system: HN5; assay: Antiproliferative activity against human HN5 cells assessed as reduction in cell viability after 72 hrs by CellTiter-Glo assay; type: functional, cell-based; conditions: HN5, 72 h; procedure, shortened: as §3
smiles,measurement,setting,value
CCc1cc(Nc2nccc(-c3c(-c4ccc(OC)c(C(=O)Nc5c(F)cccc5F)c4)nc4ccccn34)n2)c(OC)cc1N1CCC(N2CCN(S(C)(=O)=O)CC2)CC1,IC50,[1],> 10 µM
same,inhibition at 3 µM,[2],-24%
same,Activity,[3],Active
same,inhibition,[4],-10%
same,IC50,[5],> 10 µM
same,Activity,[6],5%
same,IC50,[7],> 20 µM
same,IC50,[8],> 10 µM
same,inhibition,[9],25%
same,inhibition,[10],-10%
same,IC50,[11],1.88 µM
same,Activity,[12],76%
same,IC50,[13],6.3 µM
same,inhibition,[14],25%
same,inhibition,[15],-10%
same,inhibition,[16],4%
same,Activity,[17],5%
same,IC50,[18],> 30 µM
same,IC50,[19],4 µM
same,Activity,[20],Non-Toxic
same,IC50,[21],6.3 µM
same,IC50,[22],0.159 µM
same,inhibition,[23],24%
same,inhibition,[24],11%
same,inhibition,[25],inactive
same,inhibition,[26],27%
same,inhibition,[27],-8%
same,IC50,[28],> 20 µM
